Calls of active or inactive are those of the source. The rule behind the calls is not given here.
Experiments:
[1] = biological target: T1, Glycogen synthase kinase-3 beta (Homo sapiens, UniProt P49841); assay: Inhibition of human recombinant GSK3-beta at 1 uM by ELISA
Method in brief: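 Recombinant human GSK3β (500 ng) with human tau-441 (1 μg) as substrate, in a 20 μL reaction with 10× kinase buffer stock (200 mM Tris-HCl pH 7.4, 100 mM MgCl2, 5 mM DTT) and ATP added from a 100 μM stock. Incubated 30 °C for 45 min. Phospho-tau pS396 measured by immunoassay at A450. Controls were DMSO and no-ATP.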
Target sequence in this assay (P49841 whole entry, looked up): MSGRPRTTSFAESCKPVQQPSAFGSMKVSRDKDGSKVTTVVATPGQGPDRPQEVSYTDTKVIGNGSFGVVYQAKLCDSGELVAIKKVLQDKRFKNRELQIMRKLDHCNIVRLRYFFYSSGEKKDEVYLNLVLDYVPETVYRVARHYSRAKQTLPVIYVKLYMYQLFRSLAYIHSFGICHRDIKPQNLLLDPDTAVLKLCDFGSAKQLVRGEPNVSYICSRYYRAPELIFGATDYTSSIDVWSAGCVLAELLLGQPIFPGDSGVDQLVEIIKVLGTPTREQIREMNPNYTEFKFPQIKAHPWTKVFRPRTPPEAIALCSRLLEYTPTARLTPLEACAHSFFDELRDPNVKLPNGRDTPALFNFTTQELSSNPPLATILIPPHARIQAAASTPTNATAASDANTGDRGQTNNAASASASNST

[2] = biological target: T1, Glycogen synthase kinase-3 beta; assay: Inhibition of human recombinant GSK3-beta at 1 uM by ATP competitive assay
Method in brief: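 Recombinant human GSK3β (60 ng) with tau-441 (400 ng) in 10× buffer stock (200 mM Tris-HCl pH 7.4, 100 mM MgCl2, 5 mM DTT). Inhibitor at 1 μM final, ATP varied, 20 μL, 30 °C for 45 min. Tau pS396 measured by immunoassay at A450. Activity (% of control) versus [ATP] fitted to a simple competitive-inhibition equation to give apparent Ki.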
Target sequence in this assay (P49841 whole entry): as the sequence (P49841 whole entry, looked up) above

[3] = biological target: Cyclin-dependent kinase 4/cyclin D1 (Homo sapiens, UniProt P11802); assay: Inhibition of human CDK4/cyclin D1 by ELISA; assay type: protein-complex assay
Sequence of Cyclin-dependent kinase 4/cyclin D1 (P11802 whole entry): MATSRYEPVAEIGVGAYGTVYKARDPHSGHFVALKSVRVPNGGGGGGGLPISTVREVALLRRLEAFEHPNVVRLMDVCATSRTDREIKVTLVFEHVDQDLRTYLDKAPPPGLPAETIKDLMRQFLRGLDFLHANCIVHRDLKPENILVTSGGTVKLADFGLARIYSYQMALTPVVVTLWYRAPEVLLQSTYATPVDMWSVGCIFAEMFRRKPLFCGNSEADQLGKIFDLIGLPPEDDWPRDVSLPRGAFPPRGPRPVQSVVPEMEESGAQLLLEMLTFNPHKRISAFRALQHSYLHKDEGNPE
Sequence of Cyclin-dependent kinase 4/cyclin D1 (P24385 whole entry, further chain): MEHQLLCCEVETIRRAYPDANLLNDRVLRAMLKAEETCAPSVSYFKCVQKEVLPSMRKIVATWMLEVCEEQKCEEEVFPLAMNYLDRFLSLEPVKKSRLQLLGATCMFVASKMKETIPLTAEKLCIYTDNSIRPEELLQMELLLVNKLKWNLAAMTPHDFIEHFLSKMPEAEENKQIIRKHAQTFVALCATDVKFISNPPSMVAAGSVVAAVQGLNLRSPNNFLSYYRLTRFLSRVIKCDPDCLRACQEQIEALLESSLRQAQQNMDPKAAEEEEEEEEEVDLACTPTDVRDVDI

[4] = biological target: T1, Glycogen synthase kinase-3 beta; assay: Inhibition of human recombinant GSK3-beta
Method in brief: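 10× kinase buffer stock was 200 mM Tris-HCl pH 7.4, 100 mM MgCl2, 5 mM DTT; ATP added from a 100 μM stock. Incubated 30 °C for 45 min. Tau pS396 read by immunoassay at A450. DMSO and no-ATP controls were run. IC50 taken from activity curves.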
Target sequence in this assay (P49841 whole entry): as the sequence (P49841 whole entry, looked up) above

[5] = biological target: Cyclin-dependent kinase 2/cyclin A (Homo sapiens, UniProt P24941); assay: Inhibition of human CDK2/Cyclin A by ELISA; assay type: protein-complex assay
[6] = Toxicity in Zebrafish embryos assessed as induction of eyeless phenotype during gastrulation at 25 uM after 3 days; assay type: tissue-based, Danio rerio, Embryo; details: in vivo, 72 h
Method in brief: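 FLK-1:EGFP transgenic zebrafish embryos, six per well in 200 μL Holtfreter's buffer. Compound added at dome stage and embryos kept in compound solution up to 7 days. Heads examined at 1 and 3 dpf for eye phenotype. LiCl comparison: 0.3 M for 10 min, then buffer.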

| SMILES | Activity [1] | further results |
| --- | --- | --- |
| COC(=O)c1ccc2cc(C(C)C)c3c(c2c1)C(=O)NC3=O | Active |  |
| Cn1cc(C2=C(c3ccc(Cl)cc3Cl)C(=O)NC2=O)c2ccccc21 [SB-216763] | Active | IC50 [3]: 32 µM; IC50 [5]: 0.269 µM; Activity [6]: Not Active |
| COC(=O)c1cccc2c3c(c(C)cc12)C(=O)NC3=O | Active |  |
| COC(=O)c1ccc2c3c(c(CC(C)C)cc2c1)C(=O)NC3=O | Active |  |
| CCc1cc2c(C(=O)OC)cccc2c2c1C(=O)NC2=O | Active |  |
| COC(=O)c1ccc2cc(CC(C)C)c3c(c2c1)C(=O)NC3=O | Active |  |
| Cc1cc2ccc(Cl)cc2c2c1C(=O)NC2=O | Active |  |
| CCCc1cc2c(C(=O)OC)cccc2c2c1C(=O)NC2=O | Active |  |
| COC(=O)c1cccc2c3c(c(C)c(C)c12)C(=O)NC3=O | Active |  |
| CCc1c(C)c2c(c3cc(C(=O)OC)ccc13)C(=O)NC2=O | Active |  |
| CCc1cc2c(c3cc(OC)c(OC)cc13)C(=O)NC2=O | Active | IC50 [3]: 19 µM; IC50 [4]: 0.092 µM; Activity [6]: Not Active |
| COC(=O)c1ccc2c3c(c(CCOCc4ccccc4)cc2c1)C(=O)NC3=O | Active |  |
| COC(=O)c1cccc2c3c(c(CC(C)C)cc12)C(=O)NC3=O | Active | IC50 [3]: 6 µM; IC50 [4]: 0.486 µM |
| COC(=O)c1ccc2c3c(c(CC(C)OCc4ccccc4)cc2c1)C(=O)NC3=O (stereo not drawn) | Active |  |
| COC(=O)c1ccc2c3c(c(C(C)C)cc2c1)C(=O)NC3=O | Active |  |

The next lines start with results.

| Activity [1] | SMILES | further results |
| --- | --- | --- |
| Active | CCc1cc2ccc(C(=O)OC)cc2c2c1C(=O)NC2=O |  |
| Active | COc1cc2c(C)cc3c(c2cc1OC)C(=O)NC3=O | Ki [2]: 0.259 µM; IC50 [3]: 16 µM; IC50 [4]: 0.27 µM; IC50 [5]: 0.787 µM; Activity [6]: Active |
| Active | COC(=O)c1ccc2c3c(c(CCO)cc2c1)C(=O)NC3=O |  |
| Active | COC(=O)c1ccc2cc(C)c3c(c2c1)C(=O)NC3=O |  |
| Active | COC(=O)c1cccc2c3c(c(C(C)C)cc12)C(=O)NC3=O |  |
| Active | COc1ccc2cc(C)c3c(c2c1)C(=O)NC3=O |  |
| Active | CCc1cc2cc(C(=O)OC)ccc2c2c1C(=O)NC2=O |  |
| Active | COC(=O)c1ccc2c3c(c(C)c(C)c2c1)C(=O)NC3=O |  |
| Active | Cc1cc2ccccc2c2c1C(=O)NC2=O |  |
| Active | COC(=O)c1ccc2c3c(c(CC(C)O)cc2c1)C(=O)NC3=O (stereo not drawn) |  |

Source: ChEMBL document CHEMBL1154759, “Benzo[e]isoindole-1,3-diones as potential inhibitors of glycogen synthase kinase-3 (GSK-3). Synthesis, kinase inhibitory activity, zebrafish phenotype, and modeling of binding mode” (J Med Chem, 2010)
